The text below walks through data of ChEMBL document CHEMBL3616441, “Discovery of a Selective and CNS Penetrant Negative Allosteric Modulator of Metabotropic Glutamate Receptor Subtype 3 with Antidepressant and Anxiolytic Activity in Rodents” (J Med Chem, 2015).

Assay [1] has as its target Metabotropic glutamate receptor 5 (Rattus norvegicus, UniProt P31424). Kind of assay: Modulation of rat mGlu5 receptor assessed as calcium mobilization by cell based fluorescence assay. It counts as functional. The method, boiled down: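 Calcium mobilization assay with fluorescence read-out in cells expressing mGlu5; full concentration-response curves; % Glu Max is the amplitude of response with 30 μM test compound as a percentage of the maximal response to 100 μM glutamate; values averaged over n-3.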
A general note: Calcium assays in cells follow changes in intracellular calcium, usually with a dye or a luminescent sensor.

The target in assay [2] is Metabotropic glutamate receptor 3 (Rattus norvegicus, UniProt P31422). As to the kind of experiment: Negative allosteric modulation of rat mGlu3 receptor assessed as calcium mobilization by cell based fluorescence assay. It is filed as functional. The procedure, abridged:
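Cell line stably expressing rat mGlu3 with the promiscuous G-protein Gα15. Calcium mobilization with fluorescence read-out, inhibition of the glutamate response. Full concentration-response curves, top concentration 30 μM. % Glu Max is the response with 30 μM test compound as a percentage of the maximal response to 100 μM glutamate. Values averaged over n-3.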

Assay [3] has as its target Metabotropic glutamate receptor 5 (Rattus norvegicus) (UniProt P31424). Kind of assay: Positive allosteric modulation of rat mGlu5 receptor assessed as calcium mobilization by cell based fluorescence assay. It is filed as functional.
For assay [4] the target is unchanged. As to the kind of experiment: Modulation of rat mGlu5 receptor assessed as assessed as calcium mobilization at 30 uM by cell based fluorescence assay. It counts as functional.
The target of assay [5] is Metabotropic glutamate receptor 3 (Rattus norvegicus) (UniProt P31422). As to the kind of experiment: Negative allosteric modulation of rat mGlu3 receptor assessed as amplitude response at 30 uM relative to glutamate. The method, boiled down: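 Calcium mobilization in cell line stably expressing rat mGlu3 with promiscuous Gα15; fluorescence read-out; amplitude of glutamate response with 30 μM test compound expressed as percentage of maximal response (100 μM glutamate); average of n = 3.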
Sequence of Metabotropic glutamate receptor 3 (Rattus norvegicus) (P31422 23-879 limits assumed): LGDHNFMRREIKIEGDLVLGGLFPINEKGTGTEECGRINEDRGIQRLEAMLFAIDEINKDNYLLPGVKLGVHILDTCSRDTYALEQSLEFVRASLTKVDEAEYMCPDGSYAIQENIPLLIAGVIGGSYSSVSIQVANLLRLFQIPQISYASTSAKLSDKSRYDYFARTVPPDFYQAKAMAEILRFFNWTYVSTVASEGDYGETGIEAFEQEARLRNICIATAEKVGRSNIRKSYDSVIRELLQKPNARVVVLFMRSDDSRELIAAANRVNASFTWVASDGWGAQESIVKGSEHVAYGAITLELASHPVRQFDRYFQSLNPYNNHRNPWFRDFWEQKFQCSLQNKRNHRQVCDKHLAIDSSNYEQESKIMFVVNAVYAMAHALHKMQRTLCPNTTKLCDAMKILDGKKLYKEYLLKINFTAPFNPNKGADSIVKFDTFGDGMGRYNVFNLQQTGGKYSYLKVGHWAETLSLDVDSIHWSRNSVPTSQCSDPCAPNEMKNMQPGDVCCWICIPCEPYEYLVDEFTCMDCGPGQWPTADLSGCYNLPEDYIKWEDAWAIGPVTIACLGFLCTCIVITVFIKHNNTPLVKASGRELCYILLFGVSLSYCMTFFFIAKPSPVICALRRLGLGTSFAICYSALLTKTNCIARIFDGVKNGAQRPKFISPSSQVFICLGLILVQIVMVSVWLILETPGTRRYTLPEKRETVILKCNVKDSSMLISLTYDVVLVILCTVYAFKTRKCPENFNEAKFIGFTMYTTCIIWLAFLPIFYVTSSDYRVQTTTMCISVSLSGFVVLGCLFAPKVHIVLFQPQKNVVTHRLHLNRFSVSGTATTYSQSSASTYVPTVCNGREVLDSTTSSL

A word on the EC50: it is the concentration at which the effect is half-maximal. By IC50 is commonly meant the concentration needed to halve the response being measured.

Calls of active or inactive are those of the source. No cut-off for these calls is given here.

Sequence of Metabotropic glutamate receptor 5 (Rattus norvegicus) (P31424 21-1203 limits assumed): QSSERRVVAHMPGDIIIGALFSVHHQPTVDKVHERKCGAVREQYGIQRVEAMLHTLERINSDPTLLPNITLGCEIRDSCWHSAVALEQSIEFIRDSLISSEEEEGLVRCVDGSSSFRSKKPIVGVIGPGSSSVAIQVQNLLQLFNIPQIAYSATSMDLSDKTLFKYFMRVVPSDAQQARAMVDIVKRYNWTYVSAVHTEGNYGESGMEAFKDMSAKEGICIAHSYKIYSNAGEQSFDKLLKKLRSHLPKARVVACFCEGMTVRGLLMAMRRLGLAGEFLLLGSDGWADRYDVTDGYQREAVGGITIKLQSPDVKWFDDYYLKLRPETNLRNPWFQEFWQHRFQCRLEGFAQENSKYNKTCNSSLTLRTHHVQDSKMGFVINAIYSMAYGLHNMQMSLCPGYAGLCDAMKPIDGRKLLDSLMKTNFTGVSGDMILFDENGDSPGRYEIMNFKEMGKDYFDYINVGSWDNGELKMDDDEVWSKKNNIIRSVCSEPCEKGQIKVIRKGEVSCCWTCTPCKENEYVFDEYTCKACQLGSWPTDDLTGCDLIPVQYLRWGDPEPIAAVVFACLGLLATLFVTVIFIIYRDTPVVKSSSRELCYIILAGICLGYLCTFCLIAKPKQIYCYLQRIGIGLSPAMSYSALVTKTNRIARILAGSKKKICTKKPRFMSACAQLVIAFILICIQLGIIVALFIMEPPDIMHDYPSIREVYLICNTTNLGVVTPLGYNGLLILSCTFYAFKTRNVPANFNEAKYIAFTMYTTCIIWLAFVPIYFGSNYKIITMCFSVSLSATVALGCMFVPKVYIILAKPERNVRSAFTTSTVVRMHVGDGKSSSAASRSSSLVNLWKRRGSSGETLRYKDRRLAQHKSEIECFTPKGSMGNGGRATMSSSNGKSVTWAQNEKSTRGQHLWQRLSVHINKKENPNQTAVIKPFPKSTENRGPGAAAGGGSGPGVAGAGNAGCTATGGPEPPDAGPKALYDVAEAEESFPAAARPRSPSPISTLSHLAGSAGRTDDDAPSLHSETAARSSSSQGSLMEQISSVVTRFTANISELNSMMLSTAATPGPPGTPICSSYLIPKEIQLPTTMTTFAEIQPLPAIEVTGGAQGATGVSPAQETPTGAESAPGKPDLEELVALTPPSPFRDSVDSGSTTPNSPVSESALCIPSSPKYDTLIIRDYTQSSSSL
Sequence of Metabotropic glutamate receptor 5 (P31424 whole entry): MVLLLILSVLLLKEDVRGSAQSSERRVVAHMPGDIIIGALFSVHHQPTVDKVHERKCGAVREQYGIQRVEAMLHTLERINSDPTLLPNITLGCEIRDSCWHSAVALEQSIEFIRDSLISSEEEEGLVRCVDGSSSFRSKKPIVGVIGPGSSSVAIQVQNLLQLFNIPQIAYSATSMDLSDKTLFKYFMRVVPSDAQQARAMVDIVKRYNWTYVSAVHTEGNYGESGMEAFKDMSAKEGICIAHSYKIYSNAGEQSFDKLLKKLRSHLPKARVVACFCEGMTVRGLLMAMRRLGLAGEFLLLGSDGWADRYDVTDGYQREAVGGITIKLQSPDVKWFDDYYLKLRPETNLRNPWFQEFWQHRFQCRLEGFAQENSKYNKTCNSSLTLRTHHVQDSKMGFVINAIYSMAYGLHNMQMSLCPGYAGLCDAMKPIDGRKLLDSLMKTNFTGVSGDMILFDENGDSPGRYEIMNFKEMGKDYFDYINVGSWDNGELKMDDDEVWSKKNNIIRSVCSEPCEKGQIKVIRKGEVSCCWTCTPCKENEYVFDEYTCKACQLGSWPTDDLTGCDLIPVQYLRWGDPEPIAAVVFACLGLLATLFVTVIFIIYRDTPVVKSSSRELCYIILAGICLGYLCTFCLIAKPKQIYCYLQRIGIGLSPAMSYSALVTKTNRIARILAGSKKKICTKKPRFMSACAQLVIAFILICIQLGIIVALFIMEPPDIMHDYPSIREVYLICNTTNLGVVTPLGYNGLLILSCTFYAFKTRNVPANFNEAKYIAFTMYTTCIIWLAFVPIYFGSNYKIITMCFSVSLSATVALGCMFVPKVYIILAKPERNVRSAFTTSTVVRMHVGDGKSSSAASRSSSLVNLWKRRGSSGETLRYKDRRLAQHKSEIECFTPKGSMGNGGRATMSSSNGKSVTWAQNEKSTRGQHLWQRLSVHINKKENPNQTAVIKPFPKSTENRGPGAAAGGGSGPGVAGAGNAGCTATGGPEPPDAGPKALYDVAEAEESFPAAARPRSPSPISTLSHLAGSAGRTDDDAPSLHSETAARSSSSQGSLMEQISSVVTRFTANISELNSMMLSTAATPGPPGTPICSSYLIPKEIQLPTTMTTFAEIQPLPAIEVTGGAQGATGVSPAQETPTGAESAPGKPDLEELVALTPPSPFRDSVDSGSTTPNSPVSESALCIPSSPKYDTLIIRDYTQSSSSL
Sequence of Metabotropic glutamate receptor 3 (P31422 whole entry): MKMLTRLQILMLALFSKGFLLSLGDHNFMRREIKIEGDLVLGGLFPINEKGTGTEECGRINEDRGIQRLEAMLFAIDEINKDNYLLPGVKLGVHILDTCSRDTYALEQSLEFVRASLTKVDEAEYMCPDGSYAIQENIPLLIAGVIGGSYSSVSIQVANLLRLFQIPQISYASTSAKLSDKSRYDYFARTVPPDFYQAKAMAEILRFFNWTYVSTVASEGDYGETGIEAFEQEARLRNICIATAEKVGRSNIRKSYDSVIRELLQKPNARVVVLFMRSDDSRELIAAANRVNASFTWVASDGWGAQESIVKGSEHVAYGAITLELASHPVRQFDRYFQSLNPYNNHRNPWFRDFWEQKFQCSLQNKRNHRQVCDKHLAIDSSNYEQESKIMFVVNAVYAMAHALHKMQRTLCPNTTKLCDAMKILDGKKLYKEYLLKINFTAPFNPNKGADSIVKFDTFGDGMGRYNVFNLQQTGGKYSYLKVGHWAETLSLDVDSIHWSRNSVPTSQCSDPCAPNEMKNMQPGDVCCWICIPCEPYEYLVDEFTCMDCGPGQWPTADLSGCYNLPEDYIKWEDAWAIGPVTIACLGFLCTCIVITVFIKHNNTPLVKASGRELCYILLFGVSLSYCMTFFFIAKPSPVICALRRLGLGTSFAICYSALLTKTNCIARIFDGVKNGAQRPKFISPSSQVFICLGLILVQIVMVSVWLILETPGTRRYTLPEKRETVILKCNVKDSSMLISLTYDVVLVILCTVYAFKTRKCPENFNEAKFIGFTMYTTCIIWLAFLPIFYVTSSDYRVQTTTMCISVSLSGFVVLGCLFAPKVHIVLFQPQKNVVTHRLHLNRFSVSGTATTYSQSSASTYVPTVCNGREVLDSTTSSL

On to `COc1cccc(OCc2cc3n(n2)[C@H](C)CN(c2ccc(F)cc2)C3=O)c1`, for which the EC50 in assay [1] was 1840 nM. For the same molecule, the IC50 in assay [2] was 1290 nM. Further, the outcome in assay [3] was Active. Further, the Activity is 32.4% in assay [4] and 1.78% in assay [5].
`C[C@@H]1CN(c2cccc(F)c2)C(=O)c2cc(COc3ccc(Cl)cn3)nn21`: the EC50 in assay [1] was 5970 nM. In addition, the IC50 in assay [2] came to 206 nM. In assay [3], the result was Active. The Activity in assay [4] amounted to 63.5%; in assay [5], 1.38%.
Consider `C[C@@H]1CN(c2ccc(F)cc2)C(=O)c2cc(COc3ncccc3F)nn21`, for which the concentration giving a half-maximal response (EC50) in assay [1] was 4300 nM. In addition, in assay [2], the IC50 was found to be 1100 nM. For the same molecule, in assay [3], the outcome was Active. The Activity in assay [4] was found to be 78.5%; in assay [5] it was 2.22%.
On to `C[C@@H]1CN(c2ccc(C#N)cc2)C(=O)c2cc(COc3ccc(Cl)cn3)nn21`, for which, in assay [1], the EC50 is 3320 nM. Moreover, the IC50 in assay [2] was determined as 539 nM. The outcome in assay [3] was Active. Also, the Activity in assay [4] stood at 23.1%; in assay [5] it was 1.84%.
As to `COc1cccc(OCc2cc3n(n2)[C@H](C)CN(c2ccc(F)cc2)C3=O)n1`, the EC50 in assay [1] is more than 10000 nM. The IC50 in assay [2] turned out to be 1590 nM. For the same molecule, the result in assay [3] was Active. The Activity in assay [4] came out at 31.2%; in assay [5], 1.94%.
The corresponding values for `C[C@@H]1CN(c2ccc(Cl)cc2)C(=O)c2cc(COc3ccc(F)cn3)nn21` are 364 nM, 197 nM, “Active”, 51.6% and 2.17%.
In the same order, the values of `C[C@@H]1CN(c2c(F)cccc2F)C(=O)c2cc(COc3ccc(Cl)cn3)nn21` are 1420 nM, 225 nM, “Active”, 40.3% and 2.06%.
`C[C@@H]1CN(c2ccc(F)cc2)C(=O)c2cc(COc3ncccc3C(F)(F)F)nn21`: the EC50 in assay [1] was more than 30000 nM. The IC50 in assay [2] came out at 2940 nM. For the same molecule, in assay [5], the Activity turned out to be 2.11%.
For the molecule `Cc1ccc(N2C[C@@H](C)n3nc(COc4ccc(Cl)cn4)cc3C2=O)cc1`, in assay [1], the EC50 is more than 10000 nM. Moreover, in assay [2], the IC50 amounted to 410 nM. Besides, the outcome in assay [3] was Active. In addition, the Activity in assay [4] stood at 70.8%; in assay [5] it was 1.39%.
The corresponding values for `C[C@@H]1CN(c2ncccc2F)C(=O)c2cc(COc3ccc(Cl)cn3)nn21` are more than 10000 nM, 362 nM, “Active”, 32.4% and 1.64%.
Consider `C[C@@H]1CN(c2ccc(F)cc2)C(=O)c2cc(COc3ccccc3)nn21`, for which the EC50 in assay [1] stood at 46 nM. Also, in assay [2], the IC50 was found to be 267 nM. Also, in assay [3], the result was Active. Besides, the Activity in assay [4] amounted to 87.7%; in assay [5] it was 2.21%.
For the molecule `COc1ccccc1OCc1cc2n(n1)[C@H](C)CN(c1ccc(F)cc1)C2=O`, the half-maximal effective concentration (EC50) in assay [1] is more than 10000 nM. Besides, the 50% inhibitory concentration (IC50) in assay [2] was found to be 2540 nM. Further, in assay [3], the result was Active. Also, the results for the Activity in assay [4] and in assay [5] were 63.7% and 2.32%, respectively.
With `C[C@@H]1CN(c2ccccc2F)C(=O)c2cc(COc3ccc(Cl)cn3)nn21`, the EC50 in assay [1] amounted to 3240 nM. Moreover, in assay [2], the IC50 turned out to be 226 nM. In addition, the result in assay [3] was Active. Also, the figures for the Activity in assay [4] and in assay [5] were 57.3% and 1.74%, respectively.
Turning to `C[C@@H]1CN(c2ncccc2C#N)C(=O)c2cc(COc3ccc(Cl)cn3)nn21`, the EC50 in assay [1] was more than 30000 nM. Moreover, the IC50 in assay [2] amounted to 677 nM. Also, the Activity in assay [5] worked out at 1.35%.
On to `COc1ccc(OCc2cc3n(n2)[C@H](C)CN(c2ccc(F)cc2)C3=O)cc1`, for which the concentration giving a half-maximal response (EC50) in assay [1] is 1340 nM. Also, the IC50 in assay [2] was determined as 1040 nM. Besides, in assay [3], the result was Active. In addition, the Activity in assay [4] amounted to 40.2%; in assay [5], 1.76%.
In the same order, the values of `CCc1ccc(OCc2cc3n(n2)[C@H](C)CN(c2ccc(F)cc2)C3=O)cc1` are 3210 nM, 830 nM, “Active”, 50.8% and 2.29%.
Regarding `COc1cccnc1OCc1cc2n(n1)[C@H](C)CN(c1ccc(F)cc1)C2=O`, the EC50 in assay [1] was more than 30000 nM. In addition, the IC50 in assay [2] was 6760 nM. In addition, the Activity in assay [5] was -1.14%.
Turning to `C[C@@H]1CN(c2ccc(F)cc2)C(=O)c2cc(COc3ccc(C#N)cc3)nn21`, the EC50 in assay [1] is 1940 nM. Further, the IC50 in assay [2] was 784 nM. The result in assay [3] was Active. The Activity worked out at 38.6% in assay [4] and 2.53% in assay [5].
With `C[C@@H]1CN(c2ccc(F)cc2)C(=O)c2cc(COc3ccc(OC(F)(F)F)cc3)nn21`, the EC50 in assay [1] is more than 30000 nM. Moreover, the IC50 in assay [2] came out at 4070 nM. In addition, the Activity in assay [5] was 2.66%.
Consider `C[C@@H]1CN(c2ccc(F)cc2)C(=O)c2cc(COc3ccccc3F)nn21`, for which the EC50 in assay [1] stood at 195 nM. The half-inhibitory concentration (IC50) in assay [2] was 530 nM. In assay [3], the result was Active. The Activity in assay [4] was 89.3%; in assay [5], 2.9%.
The corresponding values for `Cc1ccc(OCc2cc3n(n2)[C@H](C)CN(c2ccc(F)cc2)C3=O)cc1` are 1080 nM, 1190 nM, “Active”, 92.5% and 1.72%.
As to `C[C@@H]1CN(c2ccc(F)cc2)C(=O)c2cc(COc3cccc(C(F)(F)F)n3)nn21`, in assay [1], the EC50 was more than 30000 nM. Moreover, the half-maximal inhibitory concentration (IC50) in assay [2] was 2360 nM. The Activity in assay [5] is 2.06%.
As for `COc1ccc(N2C[C@@H](C)n3nc(COc4ccc(Cl)cn4)cc3C2=O)cc1`, in assay [1], the EC50 is 4330 nM. Moreover, the IC50 in assay [2] worked out at 439 nM. Besides, in assay [3], the result was Active. Besides, the Activity came to 59.4% in assay [4] and 2.07% in assay [5].
`C[C@@H]1CN(c2ccccc2Cl)C(=O)c2cc(COc3ccc(Cl)cn3)nn21`: the EC50 in assay [1] amounted to 5450 nM. Moreover, the IC50 in assay [2] is 328 nM. In assay [3], the outcome was Active. Also, the Activity in assay [4] came out at 51%; in assay [5] it was 1.87%.
Take `C[C@@H]1CN(c2ccc(F)cc2)C(=O)c2cc(COc3ccc(C(F)(F)F)cc3)nn21`: in assay [1], the EC50 is more than 30000 nM. The IC50 in assay [2] is 1850 nM. Moreover, the Activity in assay [5] turned out to be 4.13%.
Take `C[C@@H]1CN(c2cccc(C#N)c2)C(=O)c2cc(COc3ccc(Cl)cn3)nn21`: the EC50 in assay [1] is more than 10000 nM. In addition, the IC50 in assay [2] worked out at 825 nM. Moreover, in assay [3], the result was Active. Besides, the Activity is 32.2% in assay [4] and 1.75% in assay [5].
Turning to `C[C@@H]1CN(c2cccc(Cl)c2)C(=O)c2cc(COc3ccc(Cl)cn3)nn21`, the EC50 in assay [1] was 2870 nM. Besides, the IC50 in assay [2] stood at 558 nM. The result in assay [3] was Active. Moreover, the Activity in assay [4] was determined as 65.8%; in assay [5] it was 1.63%.
For `C[C@@H]1CN(c2ccc(F)cc2F)C(=O)c2cc(COc3ccc(Cl)cn3)nn21`, the concentration for a half-maximal effect (EC50) in assay [1] was 2580 nM. Also, in assay [2], the concentration for half-maximal inhibition (IC50) was 280 nM. For the same molecule, in assay [3], the result was Active. Further, the Activity in assay [4] was 70.8%; in assay [5] it was 1.34%.
On to `COc1ccc(N2C[C@@H](C)n3nc(COc4ccc(F)cn4)cc3C2=O)cc1`, for which the EC50 in assay [1] came to 1380 nM. Also, the IC50 in assay [2] worked out at 320 nM. The outcome in assay [3] was Active. Moreover, the Activity in assay [4] is 32.3%; in assay [5] it was 1.23%.
For `C[C@@H]1CN(c2ccc(Cl)cc2)C(=O)c2cc(COc3ccc(Cl)cn3)nn21`, the EC50 in assay [1] was 3310 nM. In addition, the IC50 in assay [2] turned out to be 1230 nM. The outcome in assay [3] was Active. For the same molecule, the values for the Activity in assay [4] and in assay [5] were 51.2% and 0.94%, respectively.
Regarding `C[C@@H]1CN(c2ccc(F)cc2)C(=O)c2cc(COc3cccc(F)c3)nn21`, in assay [1], the EC50 came out at 73 nM. The IC50 in assay [2] is 773 nM. Besides, in assay [3], the result was Active. The figures for the Activity in assay [4] and in assay [5] were 86.1% and 1.19%, respectively.
Consider `C[C@@H]1CN(c2ccc(F)nc2)C(=O)c2cc(COc3ccc(Cl)cn3)nn21`, for which, in assay [1], the EC50 is more than 10000 nM. In addition, the IC50 in assay [2] is 408 nM. Moreover, in assay [3], the result was Active. In addition, the Activity was found to be 30.6% in assay [4] and 1.45% in assay [5].
On to `C[C@@H]1CN(c2cc(F)cc(F)c2)C(=O)c2cc(COc3ccc(Cl)cn3)nn21`, for which the EC50 in assay [1] is more than 10000 nM. For the same molecule, in assay [2], the IC50 was 420 nM. Moreover, in assay [3], the result was Active. Further, the figures for the Activity in assay [4] and in assay [5] were 33.1% and 2.18%, respectively.
In the same order, the values of `Cc1ccccc1N1C[C@@H](C)n2nc(COc3ccc(Cl)cn3)cc2C1=O` are 2280 nM, 571 nM, “Active”, 80.7% and 1.95%.
As for `C[C@@H]1CN(c2cc(F)ccc2C#N)C(=O)c2cc(COc3ccc(Cl)cn3)nn21`, in assay [1], the EC50 was more than 30000 nM. The IC50 in assay [2] was determined as 529 nM. For the same molecule, the Activity in assay [5] was found to be 1.55%.
On to `C[C@@H]1CN(c2ccncc2)C(=O)c2cc(COc3ccc(F)cn3)nn21`, for which the EC50 in assay [1] is more than 30000 nM. In addition, in assay [2], the IC50 amounted to 881 nM. Further, in assay [5], the Activity was found to be 0.77%.
